# B1: tRNA (parent)
# chain: GUUCCGUUGGCGUAAUGGUAACGCGUCUCCCUCCUAAGGAGAAGACUGCGGGUUCGAGUCCCGUACGGAACG
# Variants of: B1
# Test: yeast fitness, log relative to wild type (ln ratio); higher = fitter; tRNA-Arg(CCU), competitive growth, 37 C, 1 M NaCl
# Procedure, shortened: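 Variants were counted by 125 bp paired-end Illumina sequencing after pools of a combinatorial tRNA-Arg(CCU) library, held on a HIS3 centromeric plasmid in BY4742 lacking the chromosomal gene, grew ~6.5 generations (~26.5 h) in SC-HIS 1M NaCl at 37 °C. Each genotype's fitness is the natural log of its generations relative to the wild type's. Generations were OD-scaled log2 output/input frequencies, inverse-variance weighted over replicates.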
row,Variant,yeast fitness (ln)
1,G1A C27U C46U A69G A70G,-0.166
2,U2C G6U A43C C46U A69G A70G,-0.3
3,C66U A69G,-0.168
4,U2G G6U C66U A70U,-0.0342
5,U2G G6U A43C C66A A70G,-0.137
6,G1A U2G C66A A70G,-0.114
7,G1A C27U A43C A69G A70U C71U,-0.406
8,G1A U2C G6U C66U A69G A70G C71U,-0.221
9,G1A U2G C27U A43C C46U C66A A69G A70U C71U,-0.456
10,G1A U2G A43C C46U C66U A69G A70U,-0.181
11,U2C G6A A43C A70U C71U,-0.126
12,U2G G6U C46U C66A A70G C71U,-0.26
13,G1A U2C C27U C46U C66A A69G A70G C71U,-0.294
14,G6A C27U A43C C66U A70U C71U,-0.441
15,G1A U2C C27U C66U A70G,-0.0715
16,G1A U2G G6U C46U C66A A70U C71U,0.00484
17,G1A G6U C27U A43C C66U A69G A70G,-0.51
18,U2C G6U C27U A43C C46U C66U A69G A70G,-0.256
19,G6U A70G C71U,-0.153
20,U2G C66U A69G C71U,-0.213
21,G1A G6A A43C C46U C66A A70U,-0.143

row,Variant,yeast fitness (ln)
1,U2C C27U A43C A69G,-0.0976
2,U2G C46U A69G,-0.208
3,G6U A43C C66U A70G,-0.273
4,G6U C27U A43C C71U,-0.281
5,G1A U2G C27U A69G A70G,-0.242
6,G1A U2C G6U C46U C66A A69G A70U,0.0136
7,U2C G6A A43C A69G C71U,-0.179
8,U2G C27U C66U A70U,-0.0967
9,G1A U2G G6U A43C C46U C66A A70G,-0.178
10,U2C C46U C66U A69G A70G,-0.02
11,U2G G6U C27U C66U A70G C71U,-0.312
12,U2G G6A C66U A70G,-0.0683
13,G1A U2G C27U A43C C46U C66A A70U C71U,-0.35
14,U2C G6U C27U C66U A70G C71U,-0.57
15,G1A U2G G6A A43C C46U C66A A70G C71U,-0.169
16,G1A U2G C46U C66U A69G A70U C71U,-0.321
17,U2C G6U C46U C66A A70U C71U,-0.121
18,G1A G6A A43C C46U A70G,-0.188
19,G1A G6A A69G A70U C71U,-0.247
20,G1A U2G C27U A43C C46U A69G A70G,-0.22
21,A43C C66U A69G C71U,-0.436

row,Variant,yeast fitness (ln)
1,U2G G6A C27U A70U C71U,-0.144
2,G1A U2G C27U A43C C46U C66U C71U,-0.277
3,G1A A69G,-0.141
4,U2C C27U A43C C46U A69G C71U,-0.118
5,G6A C27U A69G C71U,-0.243
6,G1A U2C G6A C27U A43C C46U C66U C71U,-0.128
7,U2G G6A C27U C46U C66A A69G A70G C71U,-0.251
8,U2C G6U A43C C46U,-0.0413
9,U2C G6U C27U C46U A69G A70U C71U,-0.334
10,U2G G6A A43C A69G C71U,-0.364
11,U2C A43C A70U C71U,-0.102
12,G1A U2G G6U A43C C66U A70U,-0.284
13,U2G C27U A69G,-0.0592
14,C27U C46U C66A A70U,-0.0577
15,U2C G6A C27U C46U A69G A70U C71U,-0.295
16,G1A U2C G6U C27U C46U C66A A70U,-0.0687
17,G1A C27U C66U C71U,-0.322
18,G1A U2G G6A C27U A43C C66U A70U,-0.236
19,G1A C27U A43C C66A C71U,-0.277
20,U2G C46U C66U A70U,-0.00424
21,G1A U2C C27U C66A A70G C71U,-0.221

row,Variant,yeast fitness (ln)
1,G1A U2G G6U C27U A43C A70G,-0.419
2,G1A U2G C66A A70G C71U,-0.191
3,U2C C27U A43C A69G A70G C71U,-0.0704
4,G1A G6U C27U A43C C46U C66A A69G A70U C71U,-0.426
5,G1A G6U A43C C66U A69G A70U,-0.452
6,U2G C27U A43C C66A,-0.171
7,A43C C46U C66U A70G C71U,-0.149
8,U2G G6U A43C C46U C66A A70U C71U,-0.135
9,C27U A43C C66U A70G,-0.227
10,G1A U2G G6A A43C C46U C66A A70U,-0.191
11,G1A U2G G6U C27U C66U,-0.38
12,A43C C46U C66A A69G A70U,-0.0398
13,U2C G6A C27U C46U C66U A70G,-0.0278
14,U2G C27U A43C C66U A70G C71U,-0.331
15,G6A A43C C71U,-0.144
16,G1A A43C C66U A70G C71U,-0.235
17,G1A G6U C46U C71U,-0.183
18,G1A U2G G6A C27U A70G,-0.339
19,G1A U2G G6A C27U A70U,-0.24
20,G1A U2G C27U A43C C66U A69G A70U,-0.363
